KDM4C inh: KDM4C (human) demethylase inhibition; inhibition, % at 12.5 µM; 0.15% of 96,000 active; AID 720574; Q9H3R0; GST-KDM4C 2-372, H3K9me3 peptide, LANCE TR-FRET;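 active means mean replicate inhibition above about 25%, with at least 55% of replicates also reaching it, limit read from the data, passing the limit was not always enough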
Target sequence (Q9H3R0 2-372 limits assumed): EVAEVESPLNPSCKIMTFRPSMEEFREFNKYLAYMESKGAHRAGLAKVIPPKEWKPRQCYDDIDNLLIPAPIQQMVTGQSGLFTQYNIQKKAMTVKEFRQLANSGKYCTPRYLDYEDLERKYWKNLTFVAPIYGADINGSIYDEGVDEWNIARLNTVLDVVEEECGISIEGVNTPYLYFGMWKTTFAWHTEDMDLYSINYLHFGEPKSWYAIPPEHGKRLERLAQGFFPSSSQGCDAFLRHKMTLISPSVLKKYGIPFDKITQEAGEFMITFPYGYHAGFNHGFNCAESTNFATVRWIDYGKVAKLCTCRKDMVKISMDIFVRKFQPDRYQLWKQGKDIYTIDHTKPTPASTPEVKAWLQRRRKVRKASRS
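System: N-terminal GST-fused human GASC-1 (KDM4C) fragment, residues 2-372; amount: enzyme final amount 10 nM; incubation: reaction 30 min RT, detection step 1 h RT; medium: HEPES buffer, pH 7.5, plus ascorbate; technique: LANCE TR-FRET, Eu antibody, ULight-streptavidin, EDTA, ex 340 nm, em 618/671 nm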
Tcruzi prolif: blocks T. cruzi growth in NIH3T3 culture; T. cruzi beta-gal in NIH3T3, GalScreen luminescence, 90 h; inhibition, % at 8.34 µM; 5.9% of 77,000 active; AID 624255;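 active means mean inhibition above about 93%, with at least 55% of replicates each passing it, limit read from the data, passing the limit was not always enough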
IDH1 mut inh: blocks human IDH1 R132H reductase activity. inhibition, % at 10 µM. 0.18% of 70,000 active. diaphorase/resazurin fluorescence, 60 min. O75874. AID 624101; in the data active means inhibition above about 34%
Pf Dd2 growth: P. falciparum Dd2 growth inhibition | SYBR Green, 72 h; active compounds read low | activity change, % at 10 µM | 2.3% of 94,000 active | AID 1159554; in the data active means activity change below about -80%
Of the large screens only hits and unclear results are named; the others gave an inactive call; ! = repeats disagree. An excerpt weighted towards active compounds, which were near 5.9% of everything screened.

C[C@@H]1CN([C@@H](C)CO)C(=O)Cc2cc(NC(=O)Nc3ccc(C(F)(F)F)cc3)ccc2O[C@H]1CN(C)CC1CCCCC1	Pf Dd2 growth -87.2
C[C@@H]1CN([C@H](C)CO)C(=O)c2cccc(NC(=O)CCCCCC(=O)Nc3ccccc3N)c2O[C@@H]1CN(C)C(=O)Nc1ccc(F)cc1	Pf Dd2 growth -86.4 (no result: Tcruzi prolif, IDH1 mut inh)
CO[C@@H]1CN(C)C(=O)c2ccc(NC(=O)Nc3ccc(C(F)(F)F)cc3)cc2OC[C@@H](C)NC[C@@H]1C	Pf Dd2 growth -83.3 (no result: Tcruzi prolif, IDH1 mut inh)
COc1ccccc1C#Cc1ccc2c(c1)O[C@@H](CN(C)Cc1cccnc1)[C@@H](C)CN([C@H](C)CO)S2(=O)=O	none (no result: Tcruzi prolif, IDH1 mut inh)
C[C@@H]1CN([C@H](C)CO)C(=O)c2cc(NC(=O)Cc3ccccc3)ccc2O[C@@H](C)CCCCO[C@@H]1CN(C)S(=O)(=O)c1ccc(F)cc1	Pf Dd2 growth -89
CO[C@H]1CN(C)C(=O)c2cc(NC(=O)c3nc4ccccc4s3)ccc2OC[C@H](C)NC[C@H]1C	none
COc1ccc(NC(=O)Nc2ccc3c(c2)C(=O)N([C@@H](C)CO)C[C@@H](C)[C@H](CN(C)CC2CC2)OCCCC[C@@H](C)O3)cc1	none (no result: IDH1 mut inh)
Cc1ccc(-c2ccccc2[C@H]2[C@@H](C#N)N(C(=O)c3cccc(F)c3)[C@H]2CO)cc1	Pf Dd2 growth -91 (no result: Tcruzi prolif, IDH1 mut inh)
COc1ccc(NC(=O)N(C)C[C@@H]2Oc3cc(C#CCC(C)C)ccc3S(=O)(=O)N([C@H](C)CO)C[C@H]2C)cc1	none
O=C(N[C@H]1CC[C@@H](CCNS(=O)(=O)c2ccc(Cl)cc2)O[C@@H]1CO)c1ccccn1	none
CC(C)(C)c1ccc(S(=O)(=O)/C=C/C#N)cc1	IDH1 mut inh 82.4 (no result: KDM4C inh, Tcruzi prolif, Pf Dd2 growth)
COc1ccccc1C#Cc1ccc([C@H]2[C@H]3CN(S(C)(=O)=O)CCCCN3[C@H]2CO)cc1	none (no result: IDH1 mut inh)
Cc1noc(C)c1S(=O)(=O)N(C)C[C@H]1OCCCC[C@@H](C)Oc2ccc(NC(=O)C3CCCCC3)cc2C(=O)N([C@@H](C)CO)C[C@@H]1C	Pf Dd2 growth -81.9 (no result: IDH1 mut inh)
C[C@@H]1CN([C@@H](C)CO)C(=O)c2cc(N(C)C)ccc2O[C@@H](C)CCCCO[C@@H]1CN(C)S(C)(=O)=O	none (no result: IDH1 mut inh, Pf Dd2 growth)
C[C@@H]1CN([C@H](C)CO)C(=O)c2c(c3ccccc3n2C)-c2ccccc2CO[C@@H]1CN(C)S(=O)(=O)c1ccc(C(F)(F)F)cc1	Pf Dd2 growth -86 (no result: Tcruzi prolif, IDH1 mut inh)
COc1ccc(OC)c(NC(=O)CSc2nnc(-c3ccc(C)c(Cl)c3)n2-c2ccccc2)c1	none (no result: KDM4C inh, Tcruzi prolif, Pf Dd2 growth)
C/C=C/c1ccccc1[C@H]1[C@@H](C#N)N(C(=O)NC2CCCC2)[C@H]1CO	Pf Dd2 growth -82 (no result: Tcruzi prolif, IDH1 mut inh)
CNC[C@H]1Oc2ccc(N)cc2CC(=O)N([C@@H](C)CO)C[C@H]1C	none (no result: Tcruzi prolif, IDH1 mut inh)
CCOC(=O)c1c(NC(=O)CSc2nc(C)cc(C)n2)sc2c1CCCC2	none (no result: KDM4C inh, Tcruzi prolif, Pf Dd2 growth)
C[C@@H]1CN([C@@H](C)CO)C(=O)c2cc(NS(=O)(=O)c3ccccc3)ccc2O[C@H]1CN(C)Cc1ccc(C(=O)Nc2ccccc2N)cc1	Pf Dd2 growth -83.1 (no result: Tcruzi prolif)
COc1ccc(NC(=O)N(C)C[C@H]2OCc3cnnn3CCCC(=O)N([C@H](C)CO)C[C@H]2C)c(OC)c1	IDH1 mut inh 54
COc1ccc(NC(=O)Nc2ccc3c(c2)C(=O)N([C@@H](C)CO)C[C@H](C)[C@H](CN(C)CC2CCCCC2)OCCCC[C@H](C)O3)cc1	Pf Dd2 growth -84.4
C[C@@H]1CN([C@@H](C)CO)C(=O)c2cc(NC(=O)Nc3ccccc3)ccc2O[C@@H](C)CCCCO[C@@H]1CN(C)C(=O)C1CCCCC1	Pf Dd2 growth -83.5
C[C@@H]1CN([C@@H](C)CO)C(=O)c2cccc(NC(=O)Nc3cccc4ccccc34)c2O[C@H]1CN(C)C(=O)NC1CCCCC1	Pf Dd2 growth -89.2
CN(C)c1ccc2c(c1)[C@H]1C[C@H](CC(=O)N3CCCCC3)O[C@H](CO)[C@H]1O2	KDM4C inh 30.8 (no result: Tcruzi prolif, IDH1 mut inh)
CC(C)OC(=O)N(C)C[C@H]1OCc2ccccc2-c2c(n(C)c3ccccc23)C(=O)N([C@H](C)CO)C[C@H]1C	Pf Dd2 growth -83
Cc1noc(C)c1S(=O)(=O)N(C)C[C@@H]1OCCCC[C@H](C)Oc2ccc(NC(=O)C3CCCCC3)cc2C(=O)N([C@@H](C)CO)C[C@H]1C	Pf Dd2 growth -82.8
COc1ccccc1-c1ccc2c(c1)O[C@@H](CN(C)C(=O)c1ccncc1)[C@H](C)CN([C@@H](C)CO)S2(=O)=O	KDM4C inh 32, IDH1 mut inh 36
CC(C)CC#Cc1cnc2c(c1)C(=O)N([C@H](C)CO)C[C@@H](C)[C@@H](CN(C)S(=O)(=O)c1ccccc1)O2	none
COc1cccc(C#Cc2ccc([C@H]3[C@H](C#N)N(C(=O)C4CCCC4)[C@H]3CO)cc2)c1	none (no result: Tcruzi prolif, IDH1 mut inh)
N#C[C@@H]1[C@H](c2ccc(-c3cccc(F)c3)cc2)[C@@H](CO)N1C(=O)NC1CCCC1	Pf Dd2 growth -87 (no result: IDH1 mut inh)
O=C(c1cccc(F)c1)N1CC[C@@H]2[C@@H](CO)Nc3ccc(C#Cc4ccccc4)cc3[C@@H]21	none (no result: Tcruzi prolif, IDH1 mut inh)
C[C@H](CO)N1C[C@H](C)[C@H](CN(C)Cc2ccc(C(=O)Nc3ccccc3N)cc2)Oc2ccc(NC(=O)C3CCCCC3)cc2CC1=O	Pf Dd2 growth -83.6
COc1ccccc1C#Cc1cnc2c(c1)C(=O)N([C@H](C)CO)C[C@@H](C)[C@H](CN(C)C(C)=O)O2	none
COc1ccccc1-c1ccccc1[C@@H]1[C@@H](C#N)N(C(=O)C2CC2)[C@@H]1CO	Pf Dd2 growth -98 (no result: Tcruzi prolif, IDH1 mut inh)
CCCC#Cc1cnc2c(c1)C(=O)N([C@@H](C)CO)C[C@H](C)[C@@H](CN(C)C(=O)Cc1ccncc1)O2	IDH1 mut inh 51
Cc1ccc(S(=O)(=O)N(C)C[C@@H]2OCCCC[C@H](C)Oc3ccc(NC(=O)C4CCCCC4)cc3C(=O)N([C@@H](C)CO)C[C@H]2C)cc1	Pf Dd2 growth -85 (no result: IDH1 mut inh)
CCc1cnc(N2[C@H](C#N)[C@@H](c3ccc(C#CC(C)C)cc3)[C@H]2CO)s1	none (no result: IDH1 mut inh)
O=C(C[C@H]1CC[C@H]2[C@@H](COC[C@@H](O)CN2CC2CCCCC2)O1)NCc1ccc(F)cc1	none (no result: IDH1 mut inh, Pf Dd2 growth)
C[C@@H]1CN([C@H](C)CO)C(=O)Cc2cc(NC(=O)CCCCCC(=O)Nc3ccccc3N)ccc2O[C@H]1CN(C)C(=O)Nc1ccc(F)cc1	none
C[C@H](CO)N1C[C@H](C)[C@@H](CN(C)S(=O)(=O)c2ccccc2)OCCCC[C@H](C)Oc2ccc(NC(=O)C3CCCCC3)cc2C1=O	none (no result: IDH1 mut inh)
O=C(Nc1ccccc1F)N1CC2(C1)[C@@H](c1ccccc1)[C@@H](CO)N2C(=O)CC1CC1	none (no result: Tcruzi prolif, IDH1 mut inh)
C[C@H](CO)N1C[C@H](C)[C@@H](CN(C)C(=O)Cc2ccccc2)OCc2ccccc2-c2c(n(C)c3ccccc23)C1=O	Pf Dd2 growth -81 (no result: IDH1 mut inh)
O=C(Nc1cc(F)ccc1F)N[C@@H]1CC[C@@H](CC(=O)N2CCc3ccccc3C2)O[C@@H]1CO	none
COc1ccc2c3c(n(C)c2c1)[C@H](CO)N(Cc1ccccc1F)CC31CCN(CC2CC2)CC1	Pf Dd2 growth -90 (no result: Tcruzi prolif, IDH1 mut inh)
CO[C@@H]1CC[C@@H]2CCOc3ccc(C#N)cc3C(=O)N(C)C[C@H](C)C(=O)N(C)C[C@H]1O2	none (no result: IDH1 mut inh, Pf Dd2 growth)

High-throughput results: PubChem, Broad Institute
